# Results gathered from unrelated publications.
# Lines come from different studies, so protocols differ.
# Target: Myosin light chain kinase, smooth muscle (MYLK, Homo sapiens, UniProt Q15746)
SMILES,assay,setting,measurement,result
CN(C)c1ncnc(-c2ccc3nc(Nc4cc(CN5CCN(C(=O)CC(F)(F)F)CC5)ccn4)[nH]c3c2)c1Cl,"cell-free assay, competition with immobilised ligand",1 µM,remaining binding,68%
Cc1sc(C(=O)NC2COC2)cc1-n1cc(NC(=O)Nc2c(F)cccc2Cl)cn1,"enzyme activity, inhibitor",10 µM,remaining activity,103%
O=C(N1CCS(=O)(=O)CC1)N1C[C@H](c2ccc(OC(F)(F)F)cc2)C[C@H](c2nc(C3CC3)no2)C1,"cell-free assay, competition with immobilised ligand",1 µM,remaining binding,100%
CC(C)(C)c1nc(-c2cccc(NS(=O)(=O)c3c(F)cccc3F)c2F)c(-c2ccnc(N)n2)s1,"enzyme activity, inhibitor, radiometric",1 µM,remaining activity,74%
O=C(Nc1cnn(-c2csc(C(=O)NC3COC3)c2)c1)Nc1ccccc1Cl,"enzyme activity, inhibitor",5 µM,remaining activity,97.5%
Cc1cnn2ncc(-c3ccnc(N(C)C)n3)c2c1,binding,1 µM,remaining binding,99%
Cc1nc(N2CC[C@@H](O)C2)ncc1-c1cc(C(F)(F)F)cc2[nH]ncc12,"binding, competition with immobilised ligand",1 µM,remaining binding,100%
Cn1cncc1C1=CN(c2ncnc3[nH]cnc23)CCS1,"enzyme activity, inhibitor, radiometric",2 µM,inhibition,91.1%
COc1cc(Cl)c(C(=O)N[C@@H](CN[C@H]2CC[C@@H](N)CC2)Cc2ccc(C#N)cc2)cc1-c1ccc(CN[C@H](C)c2ccc(C)cc2)o1,"enzyme activity, inhibitor",1 µM,remaining activity,95%
O=C(Nc1cccnn1)N1CCC(=Cc2cccc(Oc3ccc(C(F)(F)F)cn3)c2)CC1,"cell-free assay, competition with immobilised ligand",1 µM,remaining binding,100%
Cn1c2c(Cl)c(Cl)ccc2c2cc[nH]c(=O)c21,"thermal stability, DSF",10 µM,ΔTm,2.4 °C
COc1cc(Nc2cnc(C#N)c(O[C@H](C)CN(C)C)n2)ncc1-c1cnn(C)c1,"enzyme activity, inhibitor, radiometric",1 µM,remaining activity,80%
Cn1cnc(Br)c1C1=CN(c2ncnc3[nH]cnc23)CCS1,"enzyme activity, inhibitor, radiometric",2 µM,inhibition,93.4%
N#CCCc1ccc2c(c1)-c1[nH]c3ccc([N+](=O)[O-])cc3c1CC(=O)N2,cell-free assay,0.5 µM,remaining signal,95.2%
O=C(NC[C@@H]1[C@H]2CN(C(=O)OCc3cc(C(F)(F)F)cc(C(F)(F)F)c3)C[C@@H]12)c1ccc2[nH]nnc2c1,"cell-free assay, competition with immobilised ligand",1 µM,remaining binding,88%
O=C1Nc2ccc(Cl)cc2C1=Cc1cc(Cl)c(O)c(Cl)c1,cell-free assay,0.5 µM,remaining signal,62.3%
Cc1cc(NC(=O)c2cccc3cc(-c4cccc5[nH]nc(N)c45)ccc23)ccc1F,"enzyme activity, inhibitor",0.1 µM,activity vs control,89%
C[C@H](NC(=O)c1cnc2n1[C@](C)(Cc1ccc(C#N)cc1)C(=O)N2c1cc(Cl)c(F)c(Cl)c1)C(=O)NC1(c2ccccn2)CC1,"cell-free assay, competition with immobilised ligand",1 µM,remaining binding,100%
CCN(CC)c1ccc(C2=NNC(=O)CC2C)cc1[N+](=O)[O-] (centres unmarked),"enzyme activity, inhibitor",10 µM,remaining activity,90%
O=C1c2ccccc2-c2n[nH]c3cccc1c23,"enzyme activity, inhibitor",0.5 µM,activity vs control,48%
Nc1nc(Nc2ccccc2)sc1C(=O)c1c(F)cccc1F,"enzyme activity, inhibitor",10 µM,remaining activity,29%
Oc1cccc(-c2nc(N3CCOCC3)c3oc4ncccc4c3n2)c1,"enzyme activity, inhibitor",10 µM,remaining activity,48%
CNC(=O)Nc1ccc2c(c1)[C@@]1(CC2)OC(=O)N(CC(=O)N(Cc2ccc(F)cc2)[C@@H](C)C(F)(F)F)C1=O,"cell-free assay, competition with immobilised ligand",1 µM,remaining binding,88%
CC(C)(C)C(=O)c1sc(NC2CCCCC2)nc1N,"enzyme activity, inhibitor",10 µM,remaining activity,74%
O=C(Nc1ccc(Oc2ccc(F)cc2)cc1)N1CCc2ncccc2[C@H]1c1ccc(F)cc1,"cell-free assay, competition with immobilised ligand",1 µM,remaining binding,100%
CN(c1ncccc1CNc1nc(Nc2ccc3c(c2)CC(=O)N3)ncc1C(F)(F)F)S(C)(=O)=O,"enzyme activity, inhibitor",1 µM,inhibition,16.6%
